Usually IC50 stands for the concentration needed to halve the response being measured. A high value points to weaker potency.

The structures appear in SMILES notation.

The target in test [1] is Glutamate receptor ionotropic, AMPA (Rattus norvegicus, UniProt P19490+P19491+P19492+P19493). In words: Affinity against Ionotropic glutamate receptor AMPA using [3H]AMPA in selective radioligand binding assay. Format: protein-complex assay. The procedure, abridged:
(§1)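 Displacement of the ionotropic radioligands ([3H]CGS19755 for NMDA, [3H]AMPA for AMPA, [3H]kainate for kainate sites) in rat forebrain membranes in vitro. Compounds were tested up to 100 μM, with IC50 as the read-out.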

A further test addresses Glutamate NMDA receptor. Kind of test: Affinity value against N-methyl-D-aspartate (NMDA) receptor using [3H]-CGS- 19755 in glutamate radioligand binding assay. The class given is protein-complex assay. The procedure, abridged: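 Displacement of the ionotropic radioligands ([3H]CGS19755 for NMDA, [3H]AMPA for AMPA, [3H]kainate for kainate sites) in rat forebrain membranes in vitro.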

The next test has as its system Mus musculus. In words: Dose dependent blocking of limbic seizures induced by compound 1 by systemically administrating intraperitoneally.
Test [2] can be described thus: In vitro ability to displace [3H]glutamate binding to metabotropic glutamate receptors in rat forebrain membranes. The class given is cell membranes, Membrane. The procedure, abridged:
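Radioligand displacement of ACPD-sensitive [3H]glutamate binding to metabotropic glutamate receptors in rat forebrain membranes in vitro. IC50 is reported as mean ± error.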

Test [3] addresses Glutamate receptor ionotropic, kainate. Kind of test: Affinity value against Ionotropic glutamate receptor kainate using [3H]-kainic acid in selective radioligand binding assay. The class given is protein-complex assay. The procedure, abridged:
as §1

For test [4], the species on record is Rattus norvegicus. Kind of test: Augmentation of AMPA-induced excitation after Microelectrophoretic application to intact rat spinal neuron. Format: functional. The procedure, abridged:
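Female Wistar rats (200–230 g) under pentobarbitone Na (60 mg/kg ip initially, supplemented ip as needed) with lumbar laminectomy. A seven-barrel glass microelectrode in spinal gray matter recorded single-neuron firing during timed intermittent AMPA ejection (barrel 10 mM in 200 mM NaCl, pH 7.4). Agonists (barrel 25 mM in 175 mM NaCl, pH 7.4) were ejected in varied order across cells. Response reported as % increase over control, mean ± SEM.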

Test [5] is filed under the species Rattus norvegicus. In words: Inhibition of forskolin-stim cAMP formation in cross-chopped slices of the adult rat cerebral cortex. The class given is functional. A general note: Cyclic AMP is a second messenger, typically raised through Gs and lowered through Gi signalling.
For test [6], the species on record is Rattus norvegicus. Kind of test: Stimulation of [3H]IP (tritiated inositol monophosphate) formation in cross-chopped slices of the neonata rat cerebral cortex. Format: functional.

Consider `N[C@@]1(C(=O)O)CN[C@@H](C(=O)O)C1`, for which the IC50 in test [1] was above 100 µM; on Glutamate NMDA receptor, above 100 µM; in test [2], 6.49 µM; in test [3], above 100 µM. The EC50 with Mus musculus was found to be 271 mg/kg; in the test listed under Rattus norvegicus [5], 14.5 µM. For the same compound, the Increase in the test listed under Rattus norvegicus [4] turned out to be 52%.
On to `N[C@]1(C(=O)O)CN[C@H](C(=O)O)C1`, for which the IC50 (in test [1]; on Glutamate NMDA receptor; in test [2]; in test [3]) was above 100 µM each time.
For `N[C@]1(C(=O)O)CN[C@@H](C(=O)O)C1`, the IC50 in test [1], in test [2] and in test [3] was above 100 µM throughout.
As to `N[C@@]1(C(=O)O)CN[C@H](C(=O)O)C1`, the IC50 in test [1] is above 100 µM; on Glutamate NMDA receptor, 23.7 µM; in test [2] it was above 100 µM; in test [3], above 100 µM.
Take `N[C@@]1(C(=O)O)CC[C@@H](C(=O)O)C1`: the IC50 is above 100 µM in test [1], above 100 µM on Glutamate NMDA receptor, 10.3 µM in test [2] and above 100 µM in test [3]. Besides, the results for the EC50 in the test listed under Rattus norvegicus [6] and in the test listed under Rattus norvegicus [5] were 27.7 µM and 8.17 µM, respectively. In the test filed under Rattus norvegicus [4], this compound came in with an Increase of 95%.

The values above are taken from ChEMBL document CHEMBL1129790 (J Med Chem, 1996).
